What all share (format): nucleic-acid assay
Assay [1] has as its system Nucleic Acid. The assay is described as follows: Binding affinity to synthetic oligonucleotide ON18 at 1.0 uM at pH 6.0 by thermal denaturation study. Put shortly:
(§1)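 Duplex melting: complementary strands at 1.0 µM each in 20 mM sodium cacodylate, 100 mM NaCl, 10 mM MgCl₂, at the pH of the line. Annealed at 80 °C for 5 min, then cooled to 5 °C and held 30 min. UV absorbance read at 260 nm with heating at 1.0 °C/min; Tm is the maximum of the first-derivative curve.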

The test system of assay [2] is Nucleic Acid. The assay is described as follows: Binding affinity to synthetic double stranded DNA D1 at 1.5 uM at pH 7.2 by thermal denaturation study. Put shortly:
(§2)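 Parallel triplex melting: target duplex assembled from strands at 1.0 µM each, TFO third strand added at 1.5 µM. Buffer 20 mM sodium cacodylate, 100 mM NaCl, 10 mM MgCl₂, at the pH of the line. Samples heated to 80 °C for 5 min, cooled to 5 °C and held 30 min. Absorbance read at 260 nm while heating at 1.0 °C/min; Tm taken as the first-derivative maximum.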

The test system of assay [3] is Nucleic Acid. Briefly: Binding affinity to synthetic oligonucleotide ON19 at 1.0 uM at pH 6.0 by thermal denaturation study. The method, boiled down: as §1
In assay [4] the test system is Nucleic Acid. Briefly: Binding affinity to synthetic oligonucleotide ON20 at 1.0 uM at pH 7.0 by thermal denaturation study. The method, boiled down:
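DNA/RNA antiparallel duplex: each strand at 1.0 µM in 10 mM sodium phosphate, 140 mM NaCl, 1 mM EDTA, pH 7.0. Heated to 80 °C for 5 min, cooled to 5 °C and held 30 min. Absorbance followed at 260 nm during a 1.0 °C/min temperature ramp; Tm is the first-derivative maximum.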

Assay [5] relates to Nucleic Acid. Briefly: Binding affinity to synthetic double stranded DNA D1 at 1.5 uM at pH 6.0 by thermal denaturation study. Put shortly:
as §2

Assay [6] deals with Nucleic Acid. Briefly: Binding affinity to synthetic oligonucleotide ON19 at 1.0 uM at pH 7.2 by thermal denaturation study. The method, boiled down:
as §1

Each structure is given as a SMILES string.

Our source for the Tm values is ChEMBL document CHEMBL1151702, “Using an aryl phenanthroimidazole moiety as a conjugated flexible intercalator to improve the hybridization efficiency of a triplex-forming oligonucleotide” (Bioorg Med Chem, 2008).

The Tm is the temperature at which the thermal transition is half complete. `Cc1cn([C@H]2C[C@H](OP(=O)(O)OC[C@H]3O[C@@H](n4cc(C)c(=O)[nH]c4=O)C[C@@H]3OP(=O)(O)OC[C@H]3O[C@@H](n4cc(C)c(=O)[nH]c4=O)C[C@@H]3O[PH](O)(O)OC[C@H]3O[C@@H](n4cc(C)c(=O)[nH]c4=O)C[C@@H]3OP(=O)(O)OC[C@H]3O[C@@H](n4cc(C)c(=O)[nH]c4=O)C[C@@H]3OP(=O)(O)OC[C@H]3O[C@@H](n4cc(C)c(=O)[nH]c4=O)C[C@@H]3O)[C@@H](COC[C@@H](CCOc3ccc(-c4nc5c6ccccc6c6ccccc6c5[nH]4)cc3)OP(=O)(O)O[C@H]3C[C@H](n4ccc(N)nc4=O)O[C@@H]3COP(=O)(O)O[C@H]3C[C@H](n4cc(C)c(=O)[nH]c4=O)O[C@@H]3COP(=O)(O)O[C@H]3C[C@H](n4cc(C)c(=O)[nH]c4=O)O[C@@H]3COP(=O)(O)O[C@H]3C[C@H](n4cc(C)c(=O)[nH]c4=O)O[C@@H]3COP(=O)(O)O[C@H]3C[C@H](n4ccc(N)nc4=O)O[C@@H]3COP(=O)(O)O[C@H]3C[C@H](n4ccc(N)nc4=O)O[C@@H]3COP(=O)(O)O[C@H]3C[C@H](n4ccc(N)nc4=O)O[C@@H]3COP(=O)(O)O[C@H]3C[C@H](n4ccc(N)nc4=O)O[C@@H]3CO)O2)c(=O)[nH]c1=O`: the midpoint of thermal melting (Tm) is 34.5 °C in assay [1]; 25 °C in assay [2]; 51 °C in assay [3]; 51 °C in assay [4]; 43.5 °C in assay [5]; 50.5 °C in assay [6].
Turning to `Cc1cn([C@H]2C[C@H](OP(=O)(O)OC[C@H]3O[C@@H](n4ccc(N)nc4=O)C[C@@H]3OP(=O)(O)OC[C@H]3O[C@@H](n4cc(C)c(=O)[nH]c4=O)C[C@@H]3OP(=O)(O)O[C@@H](COCc3ccc(C#Cc4ccc5ccc6cccc7ccc4c5c67)cc3)COC[C@H]3O[C@@H](n4cc(C)c(=O)[nH]c4=O)C[C@@H]3OP(=O)(O)OC[C@H]3O[C@@H](n4cc(C)c(=O)[nH]c4=O)C[C@@H]3O[PH](O)(O)OC[C@H]3O[C@@H](n4cc(C)c(=O)[nH]c4=O)C[C@@H]3OP(=O)(O)OC[C@H]3O[C@@H](n4cc(C)c(=O)[nH]c4=O)C[C@@H]3OP(=O)(O)OC[C@H]3O[C@@H](n4cc(C)c(=O)[nH]c4=O)C[C@@H]3O)[C@@H](COC[C@H](COCc3ccc(C#Cc4ccc5ccc6cccc7ccc4c5c67)cc3)OP(=O)(O)O[C@H]3C[C@H](n4cc(C)c(=O)[nH]c4=O)O[C@@H]3COP(=O)(O)O[C@H]3C[C@H](n4cc(C)c(=O)[nH]c4=O)O[C@@H]3COP(=O)(O)O[C@H]3C[C@H](n4ccc(N)nc4=O)O[C@@H]3COP(=O)(O)O[C@H]3C[C@H](n4ccc(N)nc4=O)O[C@@H]3COP(=O)(O)O[C@H]3C[C@H](n4ccc(N)nc4=O)O[C@@H]3COP(=O)(O)O[C@H]3C[C@H](n4ccc(N)nc4=O)O[C@@H]3CO)O2)c(=O)[nH]c1=O`, the Tm amounted to 38 °C in assay [1]; 43 °C in assay [2]; 41 °C in assay [3]; 56.5 °C in assay [5]; 38 °C in assay [6].
Turning to `Cc1cn([C@H]2C[C@H](OP(=O)(O)OC[C@H]3O[C@@H](n4cc(C)c(=O)[nH]c4=O)C[C@@H]3OP(=O)(O)OC[C@H]3O[C@@H](n4cc(C)c(=O)[nH]c4=O)C[C@@H]3OP(=O)(O)OC[C@H]3O[C@@H](n4ccc(N)nc4=O)C[C@@H]3OP(=O)(O)OC[C@H]3O[C@@H](n4cc(C)c(=O)[nH]c4=O)C[C@@H]3OP(=O)(O)OC[C@H]3O[C@@H](n4cc(C)c(=O)[nH]c4=O)C[C@@H]3OP(=O)(O)OC[C@H]3O[C@@H](n4cc(C)c(=O)[nH]c4=O)C[C@@H]3O[PH](O)(O)OC[C@H]3O[C@@H](n4cc(C)c(=O)[nH]c4=O)C[C@@H]3OP(=O)(O)OC[C@H]3O[C@@H](n4cc(C)c(=O)[nH]c4=O)C[C@@H]3OP(=O)(O)OC[C@H]3O[C@@H](n4cc(C)c(=O)[nH]c4=O)C[C@@H]3O)[C@@H](COP(=O)(O)O[C@H]3C[C@H](n4ccc(N)nc4=O)O[C@@H]3COP(=O)(O)O[C@H]3C[C@H](n4ccc(N)nc4=O)O[C@@H]3COP(=O)(O)O[C@H]3C[C@H](n4ccc(N)nc4=O)O[C@@H]3COP(=O)(O)O[C@H]3C[C@H](n4ccc(N)nc4=O)O[C@@H]3COP(=O)(O)O[C@H](CO)CCOc3ccc(-c4nc5c6ccccc6c6ccccc6c5[nH]4)cc3)O2)c(=O)[nH]c1=O`, the Tm came to 34 °C in assay [1]; 20.5 °C in assay [2]; 56.5 °C in assay [3]; 59 °C in assay [4]; 46 °C in assay [5]; 56.5 °C in assay [6].
Turning to `Cc1cn([C@H]2C[C@H](OP(=O)(O)OC[C@H]3O[C@@H](n4cc(C)c(=O)[nH]c4=O)C[C@@H]3OP(=O)(O)OC[C@H]3O[C@@H](n4cc(C)c(=O)[nH]c4=O)C[C@@H]3OP(=O)(O)OC[C@H]3O[C@@H](n4ccc(N)nc4=O)C[C@@H]3OP(=O)(O)OC[C@H]3O[C@@H](n4cc(C)c(=O)[nH]c4=O)C[C@@H]3OP(=O)(O)OC[C@H]3O[C@@H](n4cc(C)c(=O)[nH]c4=O)C[C@@H]3OP(=O)(O)OC[C@H]3O[C@@H](n4cc(C)c(=O)[nH]c4=O)C[C@@H]3O[PH](O)(O)OC[C@H]3O[C@@H](n4cc(C)c(=O)[nH]c4=O)C[C@@H]3OP(=O)(O)OC[C@H]3O[C@@H](n4cc(C)c(=O)[nH]c4=O)C[C@@H]3OP(=O)(O)OC[C@H]3O[C@@H](n4cc(C)c(=O)[nH]c4=O)C[C@@H]3O)[C@@H](COP(=O)(O)O[C@H]3C[C@H](n4ccc(N)nc4=O)O[C@@H]3COP(=O)(O)O[C@H]3C[C@H](n4ccc(N)nc4=O)O[C@@H]3COP(=O)(O)O[C@H]3C[C@H](n4ccc(N)nc4=O)O[C@@H]3COP(=O)(O)O[C@H]3C[C@H](n4ccc(N)nc4=O)O[C@@H]3COP(=O)(O)O[C@H](CO)COCc3ccc(C#Cc4ccc5ccc6cccc7ccc4c5c67)cc3)O2)c(=O)[nH]c1=O`, the Tm in assay [1] turned out to be 36 °C; in assay [2] it was 20.5 °C; in assay [3], 53 °C; in assay [5] it was 44.5 °C; in assay [6], 52 °C.
In the case of `Cc1cn([C@H]2C[C@H](OP(=O)(O)OC[C@H]3O[C@@H](n4cc(C)c(=O)[nH]c4=O)C[C@@H]3OP(=O)(O)OC[C@H]3O[C@@H](n4cc(C)c(=O)[nH]c4=O)C[C@@H]3O[PH](O)(O)OC[C@H]3O[C@@H](n4cc(C)c(=O)[nH]c4=O)C[C@@H]3OP(=O)(O)OC[C@H]3O[C@@H](n4cc(C)c(=O)[nH]c4=O)C[C@@H]3OP(=O)(O)OC[C@H]3O[C@@H](n4cc(C)c(=O)[nH]c4=O)C[C@@H]3O)[C@@H](COC[C@@H](CCOc3ccc(-c4ncc[nH]4)c4ccccc34)OP(=O)(O)O[C@H]3C[C@H](n4ccc(N)nc4=O)O[C@@H]3COP(=O)(O)O[C@H]3C[C@H](n4cc(C)c(=O)[nH]c4=O)O[C@@H]3COP(=O)(O)O[C@H]3C[C@H](n4cc(C)c(=O)[nH]c4=O)O[C@@H]3COP(=O)(O)O[C@H]3C[C@H](n4cc(C)c(=O)[nH]c4=O)O[C@@H]3COP(=O)(O)O[C@H]3C[C@H](n4ccc(N)nc4=O)O[C@@H]3COP(=O)(O)O[C@H]3C[C@H](n4ccc(N)nc4=O)O[C@@H]3COP(=O)(O)O[C@H]3C[C@H](n4ccc(N)nc4=O)O[C@@H]3COP(=O)(O)O[C@H]3C[C@H](n4ccc(N)nc4=O)O[C@@H]3CO)O2)c(=O)[nH]c1=O`, in assay [5], the Tm came to 13.5 °C.
As for `Cc1cn([C@H]2C[C@H](OP(=O)(O)OC[C@H]3O[C@@H](n4cc(C)c(=O)[nH]c4=O)C[C@@H]3OP(=O)(O)OC[C@H]3O[C@@H](n4cc(C)c(=O)[nH]c4=O)C[C@@H]3O[PH](O)(O)OC[C@H]3O[C@@H](n4cc(C)c(=O)[nH]c4=O)C[C@@H]3OP(=O)(O)OC[C@H]3O[C@@H](n4cc(C)c(=O)[nH]c4=O)C[C@@H]3OP(=O)(O)OC[C@H]3O[C@@H](n4cc(C)c(=O)[nH]c4=O)C[C@@H]3O)[C@@H](COC[C@@H](COCc3ccc(C#Cc4ccc5ccc6cccc7ccc4c5c67)cc3)OP(=O)(O)O[C@H]3C[C@H](n4ccc(N)nc4=O)O[C@@H]3COP(=O)(O)O[C@H]3C[C@H](n4cc(C)c(=O)[nH]c4=O)O[C@@H]3COP(=O)(O)O[C@H]3C[C@H](n4cc(C)c(=O)[nH]c4=O)O[C@@H]3COP(=O)(O)O[C@H]3C[C@H](n4cc(C)c(=O)[nH]c4=O)O[C@@H]3COP(=O)(O)O[C@H]3C[C@H](n4ccc(N)nc4=O)O[C@@H]3COP(=O)(O)O[C@H]3C[C@H](n4ccc(N)nc4=O)O[C@@H]3COP(=O)(O)O[C@H]3C[C@H](n4ccc(N)nc4=O)O[C@@H]3COP(=O)(O)O[C@H]3C[C@H](n4ccc(N)nc4=O)O[C@@H]3CO)O2)c(=O)[nH]c1=O`, the Tm in assay [1] turned out to be 30 °C; in assay [2], 21.5 °C; in assay [3], 44.5 °C; in assay [5], 39.5 °C.
